Calls of active or inactive are those of the source. No cut-off for these calls is given here.
What was measured:
[1] = molecular target: Acetylcholinesterase (Electrophorus electricus) (UniProt O42275); test: Inhibition of electric eel AChE using […] as a substrate at 30 uM incubated for 10 mins by DTNB reagent based Ellman's method
Procedure, shortened: (§1)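 Ellman method in Tris-HCl 0.02 M pH 7.5 with BSA, inhibitor at 30 uM final, DMSO 0.2% vehicle as negative control. Enzyme (eeAChE or equine serum BuChE) with DTNB preincubated 10 min at room temperature; acetylthiocholine or butyrylthiocholine iodide added, absorbance at 415 nm after 10 min. Activity as % of DMSO control, blank-corrected; triplicate.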

[2] = molecular target: Cholinesterase (Equus caballus) (UniProt P81908); test: Inhibition of equine serum BuChE using S-butyrylthiocholine iodide as a substrate at 30 uM incubated for 10 mins by DTNB reagent based Ellman's method; type: cell-free; procedure, shortened: as §1
SH-SY5Y [3] = test: Cytotoxicity against human SH-SY5Y cells assessed as reduction in cell viability at 80 uM incubated for 24 hrs by MTT assay; type: functional
Procedure, shortened: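 SH-SY5Y cells seeded at 2×10^4 per well, grown 24 h, then treated 24 h at 37 °C (range 2.5–80 uM). MTT 0.5 mg mL-1 in HBSS for 2 h; formazan dissolved in isopropanol, read at 570 nm (reference 690 nm). Viability relative to untreated cells; mean ± SEM of three independent experiments.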

THP-1 [4] = test: Anti-inflammatory activity in human THP-1 cells assessed as inhibition of LPS-induced IL-1beta expression at 10 uM incubated for 24 hrs by RT-PCR analysis; type: functional
Procedure, shortened: (§2)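 THP-1 monocytes differentiated to microglia-like cells with PMA 5 ng mL-1 for 24 h, then exposed 24 h to LPS 1 ug mL-1 together with compound (10 uM). RNA extracted; expression by quantitative RT-PCR, relative quantification by 2^-ΔΔCt with untreated cells as control. Mean ± SEM of three independent experiments.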

THP-1 [5] = test: Anti-inflammatory activity in human THP-1 cells assessed as inhibition of LPS-induced iNOS expression at 10 uM incubated for 24 hrs by RT-PCR analysis; type: functional; procedure, shortened: as §2
Acetylcholinesterase = Acetylcholinesterase (Electrophorus electricus, UniProt O42275); test: Inhibition of electric eel AChE using […] as a substrate incubated for 10 mins by DTNB reagent based Ellman's method
[6] = Permeability of compound in PBS buffer at pH 7.4 by PAMPA-BBB assay; type: ADME; conditions: read-out: permeability
Procedure, shortened: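 PAMPA-BBB: compound dissolved in ethanol, diluted with PBS pH 7.4 and filtered, then added in triplicate to a donor filter coated with porcine brain polar lipid (20 mg/mL in dodecane). Acceptor was PBS pH 7.4:ethanol (70:30). Incubated 2 h 45 min at about 25 °C, humidified. Donor and acceptor concentrations read by UV; compounds classed BBB+ or BBB−.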

[7] = Permeability of compound in PBS buffer at pH 6.6 by PAMPA-GIT assay; type: ADME
Procedure, shortened: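 PAMPA-GIT: 10 μM compound in PBS pH 6.6 as donor, filter coated with soy L-α-phosphatidylcholine (20 mg/mL in dodecane). Acceptor was PBS pH 7.4:DMSO (95:5). Plates shaken at 50 rpm for 8 h at room temperature. Run in triplicate; absorbed fraction (Fa%) classed high, medium or low.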

SH-SY5Y [8] = test: Neuronal plasticity in human SH-SY5Y cells assessed as increase in SYP gene expression at 10 uM incubated for 24 hrs by RT-PCR analysis; type: functional, cell-based
Procedure, shortened: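 SH-SY5Y cells grown in DMEM with 10% FBS and differentiated with retinoic acid (10 μM) for 6 days. Compound 10 μM for 24 h. RNA extracted, SYP mRNA measured by quantitative RT-PCR, relative quantity by 2^-ΔΔCt against untreated cells. Three independent experiments, mean ± SEM, Student's t-test.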

Rattus norvegicus [9] = test: Anti-inflammatory activity in LPS-induced Wistar rat assessed as increase in food intake at po dosed measured upto 24 hrs; type: functional, organism-based
Procedure, shortened: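 Adult male Wistar rats (n = 7 per group), housed individually; overnight 8 h fast, then food removed 2 h on the test day. Vehicle or compound was given by gavage, then LPS or saline intraperitoneally. Pre-weighed pelleted feed was reintroduced and weighed at 2, 4, 6 and 24 h. Results given as mean ± SEM.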

Rattus norvegicus [10] = test: Anti-inflammatory activity in LPS-induced Wistar rat assessed as increase in traveled distance at po dosed measured upto 24 hrs by open field test; type: functional, organism-based
Procedure, shortened: (§3)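 Adult male Wistar rats (n = 7–8 per group), overnight 8 h fast; vehicle or compound by gavage, then LPS or saline intraperitoneally. 2 h after LPS, each rat was placed in the centre of a circular open-field arena and filmed for 5 min. Distance travelled and immobility time were scored by video tracking. Results given as mean ± SEM.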

Rattus norvegicus [11] = test: Anti-inflammatory activity in LPS-induced Wistar rat assessed as decrease in immobility time at po dosed measured upto 24 hrs by open field test; type: functional, organism-based; procedure, shortened: as §3

Sequence of Cholinesterase (Equus caballus) (P81908 whole entry): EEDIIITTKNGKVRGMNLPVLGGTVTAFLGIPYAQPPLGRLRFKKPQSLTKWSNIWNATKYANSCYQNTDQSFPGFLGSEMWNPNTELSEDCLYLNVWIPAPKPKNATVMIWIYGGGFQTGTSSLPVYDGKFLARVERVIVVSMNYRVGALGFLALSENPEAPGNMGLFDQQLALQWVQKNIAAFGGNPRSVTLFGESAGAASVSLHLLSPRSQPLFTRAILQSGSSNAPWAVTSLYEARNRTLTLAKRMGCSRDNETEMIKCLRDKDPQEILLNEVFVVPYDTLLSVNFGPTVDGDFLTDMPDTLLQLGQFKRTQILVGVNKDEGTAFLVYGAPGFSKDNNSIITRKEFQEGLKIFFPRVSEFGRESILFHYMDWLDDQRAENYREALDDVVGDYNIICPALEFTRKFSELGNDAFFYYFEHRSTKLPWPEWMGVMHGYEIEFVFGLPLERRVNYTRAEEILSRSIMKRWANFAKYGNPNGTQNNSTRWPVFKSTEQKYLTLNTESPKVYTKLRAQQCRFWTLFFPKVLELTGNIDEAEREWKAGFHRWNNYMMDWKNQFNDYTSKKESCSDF
Sequence of Acetylcholinesterase (Electrophorus electricus) (O42275 24-633 limits assumed): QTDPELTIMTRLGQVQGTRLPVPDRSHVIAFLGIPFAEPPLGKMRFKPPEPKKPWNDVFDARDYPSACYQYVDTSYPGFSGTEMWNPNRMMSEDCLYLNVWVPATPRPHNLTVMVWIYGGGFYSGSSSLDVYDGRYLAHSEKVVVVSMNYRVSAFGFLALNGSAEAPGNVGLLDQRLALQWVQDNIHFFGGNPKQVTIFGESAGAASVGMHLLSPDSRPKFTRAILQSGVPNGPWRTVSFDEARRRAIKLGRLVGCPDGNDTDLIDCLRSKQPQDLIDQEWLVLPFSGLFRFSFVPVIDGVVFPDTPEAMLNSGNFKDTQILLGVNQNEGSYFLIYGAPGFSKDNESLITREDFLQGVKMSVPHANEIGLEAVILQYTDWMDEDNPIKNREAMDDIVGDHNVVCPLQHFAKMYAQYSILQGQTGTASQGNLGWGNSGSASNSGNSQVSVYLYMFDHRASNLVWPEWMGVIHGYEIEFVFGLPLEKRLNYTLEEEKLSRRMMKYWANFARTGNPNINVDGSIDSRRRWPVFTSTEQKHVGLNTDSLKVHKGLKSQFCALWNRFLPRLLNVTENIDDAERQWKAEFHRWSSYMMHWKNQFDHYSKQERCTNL
Sequence of Acetylcholinesterase (O42275 whole entry): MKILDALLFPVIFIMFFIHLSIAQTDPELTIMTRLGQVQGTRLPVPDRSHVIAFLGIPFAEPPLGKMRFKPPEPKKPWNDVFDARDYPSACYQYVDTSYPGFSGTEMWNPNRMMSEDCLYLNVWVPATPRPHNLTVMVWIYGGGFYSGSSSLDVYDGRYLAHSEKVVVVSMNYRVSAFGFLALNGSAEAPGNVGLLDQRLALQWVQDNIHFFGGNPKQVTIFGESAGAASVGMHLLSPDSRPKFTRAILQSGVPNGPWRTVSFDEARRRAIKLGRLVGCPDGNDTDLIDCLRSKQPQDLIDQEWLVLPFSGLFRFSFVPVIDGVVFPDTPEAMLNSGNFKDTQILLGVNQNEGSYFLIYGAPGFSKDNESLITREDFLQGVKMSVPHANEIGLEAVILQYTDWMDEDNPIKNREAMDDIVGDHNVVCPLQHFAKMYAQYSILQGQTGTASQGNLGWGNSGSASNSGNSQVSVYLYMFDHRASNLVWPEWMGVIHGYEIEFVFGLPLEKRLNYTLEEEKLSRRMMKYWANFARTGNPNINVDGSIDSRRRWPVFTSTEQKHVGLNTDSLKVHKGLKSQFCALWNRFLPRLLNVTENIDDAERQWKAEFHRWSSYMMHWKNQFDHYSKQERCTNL

SMILES | inhibition [1] | inhibition [2] | other results
O=C(CN1C(=O)c2ccccc2C1=O)N1CCN(Cc2ccc(Cl)cc2)CC1 | 7.82% | 1.26% | –
O=C(CN1C(=O)c2ccccc2C1=O)N1CCN(c2ccc(Cl)cc2)CC1 | 8.11% | -2.09% | Activity (SH-SY5Y [3]): 50%
O=C(CN1C(=O)c2ccccc2C1=O)N1CCN(Cc2ccc(Br)cc2)CC1 | 8.38% | -1.37% | –
COc1ccc(CN2CCN(C(=O)CN3C(=O)c4ccccc4C3=O)CC2)cc1 | 17.1% | 25.4% | –
O=C(CN1C(=O)c2ccccc2C1=O)N1CCN(c2ncccn2)CC1 | 39.6% | -5.36% | Activity (SH-SY5Y [3]): 50%
O=C(CN1C(=O)c2ccccc2C1=O)N1CCN(c2ccc([N+](=O)[O-])cc2)CC1 | 16.9% | -4.97% | –
Cc1ccc(N2CCN(C(=O)CN3C(=O)c4ccccc4C3=O)CC2)cc1 | 11.6% | 0.3% | –
O=C(CN1C(=O)c2ccccc2C1=O)N1CCN(c2ccncc2)CC1 | 85% | -4.47% | inhibition at 10 µM (THP-1 [4]): 39%; inhibition at 10 µM (THP-1 [5]): 43%; IC50 (Acetylcholinesterase): 3.15 µM; Papp [6]: 13.9 ×10⁻⁶ cm/s; Fa [7]: 69.8%; Papp ([7]; read-out: permeability): 3.15 ×10⁻⁶ cm/s; Activity (SH-SY5Y [8]): Active; Activity (Rattus norvegicus [9]): Active; Activity (Rattus norvegicus [10]): Active; Activity (Rattus norvegicus [11]): Active
